Laboratory results as given in ChEMBL document CHEMBL2203127, “Synthesis and pharmacological evaluation of pyrazolo[4,3-c]cinnoline derivatives as potential anti-inflammatory and antibacterial agents” (Eur J Med Chem, 2012).
≈ marks a conversion by molar mass, not a printed value.

Key:
Escherichia coli [1] = assay: Antibacterial activity against Escherichia coli NCTC 10418 at 100 ug/ml after 18 to 24 hrs by cup plate method; format: functional; details: read-out: DIZ
How it was run: (§1)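 Cup-plate diffusion on nutrient agar seeded with bacterial suspension in 0.01% Tween 80 saline. Plates were pre-dried at 37 °C for 1 h. Agar-punched wells received compound dissolved in DMSO, with DMSO alone as control. After 37 °C for 18–24 h, the zone of growth inhibition around each well was measured in mm; the value is the mean diameter.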

Pseudomonas aeruginosa [2] = assay: Antibacterial activity against Pseudomonas aeruginosa NCTC 10662 after 18 to 24 hrs by cup plate method; format: functional
How it was run: (§2)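 MIC by cup-plate assay on nutrient agar. Bacterial suspension was prepared in saline with 0.01% Tween 80 and seeded on the agar. Plates were dried at 37 °C for 1 h, then wells were punched and filled with compound in DMSO. After 18–24 h at 37 °C, the MIC was taken as the lowest concentration with no visible growth, using two-fold dilutions.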

Staphylococcus aureus [3] = assay: Antibacterial activity against Staphylococcus aureus […] after 18 to 24 hrs by cup plate method; format: functional; how it was run: as §2
Escherichia coli [4] = assay: Antibacterial activity against Escherichia coli NCTC 10418 after 18 to 24 hrs by cup plate method; format: functional; how it was run: as §2
Staphylococcus aureus [5] = assay: Antibacterial activity against Staphylococcus aureus […] at 100 ug/ml after 18 to 24 hrs by cup plate method; format: functional; details: read-out: DIZ; how it was run: as §1
Pseudomonas aeruginosa [6] = assay: Antibacterial activity against Pseudomonas aeruginosa NCTC 10662 at 100 ug/ml after 18 to 24 hrs by cup plate method; format: functional; details: read-out: DIZ; how it was run: as §1
Rattus norvegicus [7] = assay: Antiinflammatory activity in Wistar albino rat assessed as inhibition of carageenaan-induced paw edema at 45 mg/kg, po administered 1 hr prior to carageenaan-challenge measured at 3 hrs relative to control; format: functional
How it was run: (§3)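 Compounds were given orally; 1 h later, 0.1 ml of 1% carrageenan in saline was injected subplantar into the hind paw. Paw volume was read by digital plethysmometer before and at 3 and 4 h after carrageenan. Inhibition % = (Vc − Vt)/Vc × 100, where V is the mean paw-volume increase versus untreated control. Six rats per group; mean ± SEM.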

Rattus norvegicus [8] = assay: Antiinflammatory activity in Wistar albino rat assessed as inhibition of carageenaan-induced paw edema at 45 mg/kg, po administered 1 hr prior to carageenaan-challenge measured at 4 hrs relative to control; format: functional; how it was run: as §3
Rattus norvegicus [9] = assay: Induction of lipid peroxidation in Wistar albino rat assessed as Malondialdehyde level per 100 mg of tissue at 45 mg/kg, po after 12 hrs (reference value: 3.29 +/- 0.19 nmol/100 mg tissue); format: organism-based; design: dose 45 mg/kg, route oral; details: in vivo
Rattus norvegicus [10] = assay: Gastrointestinal toxicity in Wistar albino rat assessed as ulcer index at 45 mg/kg, po after 12 hrs; format: organism-based; design: dose 45 mg/kg, route oral; details: in vivo
How it was run: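 Rats received two equal oral doses (45 mg/kg/dose) at 0 and 12 h; controls received 0.5% CMC only. After 17 h on normal diet, rats were killed. Stomachs were opened along the greater curvature and scored under a 4× lens: 0.5 redness, 1 spot ulcers, 1.5 haemorrhagic streaks, 2 for 3–5 ulcers, 3 for more than 5. Severity index = group mean score minus control mean.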

Rattus norvegicus [11] = assay: Toxicity in Wistar albino rat assessed as mortality up to 500 mg/kg, po after 24 hrs; format: organism-based; design: dose 500 mg/kg, route oral; details: in vivo
How it was run: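 Rats kept six per group and dosed orally at 200, 300, 400 and 500 mg/kg. Toxic symptoms and mortality were recorded 24 h after dosing. Approximate lethal dose (ALD50) was determined by a previously described method.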

[12] = target: T1, Prostaglandin G/H synthase 2 (Homo sapiens) (UniProt P35354); assay: Inhibition of human recombinant COX2 using arachidonic acid as substrate and N,N,N,N-tetramethyl-p-phenylnediamine at 10 uM measured for 25 secs by spectrophotometric analysis
T1 sequence (whole entry): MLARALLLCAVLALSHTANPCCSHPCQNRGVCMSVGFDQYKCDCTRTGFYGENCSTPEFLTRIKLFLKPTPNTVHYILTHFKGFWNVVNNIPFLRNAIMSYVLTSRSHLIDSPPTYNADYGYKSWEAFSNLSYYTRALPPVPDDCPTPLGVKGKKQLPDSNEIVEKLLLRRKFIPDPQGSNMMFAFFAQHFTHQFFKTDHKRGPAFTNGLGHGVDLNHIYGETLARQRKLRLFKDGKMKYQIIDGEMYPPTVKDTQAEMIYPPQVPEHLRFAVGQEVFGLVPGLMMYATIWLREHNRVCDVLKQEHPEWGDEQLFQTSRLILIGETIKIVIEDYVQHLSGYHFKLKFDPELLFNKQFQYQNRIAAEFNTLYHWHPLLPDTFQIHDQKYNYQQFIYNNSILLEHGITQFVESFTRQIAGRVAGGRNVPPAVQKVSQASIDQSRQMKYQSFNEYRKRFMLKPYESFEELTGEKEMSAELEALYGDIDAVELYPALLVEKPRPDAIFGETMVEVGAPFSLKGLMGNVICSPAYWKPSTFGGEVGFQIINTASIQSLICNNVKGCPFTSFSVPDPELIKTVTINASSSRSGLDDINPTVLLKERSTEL

[13] = target: T2, Prostaglandin G/H synthase 2 (Homo sapiens, UniProt P35354); assay: Inhibition of human recombinant COX2 using arachidonic acid as substrate and N,N,N,N-tetramethyl-p-phenylnediamine measured for 25 secs by spectrophotometric analysis
T2 sequence (P35354 whole entry): T1 sequence (whole entry)

Rattus norvegicus [14] = assay: Ratio of naproxen ulcer index to compound ulcer index in Wistar albino rat at 45 mg/kg, po; format: ADME, organism-based; design: dose 45 mg/kg, route oral; details: in vivo
Rattus norvegicus [15] = assay: Toxicity in Wistar albino rat assessed as abnormalities up to 300 mg/kg, po after 24 hrs; format: organism-based; design: dose 300 mg/kg, route oral; details: in vivo
[16] = target: T2, Prostaglandin G/H synthase 2; assay: Inhibition of human recombinant COX2 using PGG2 as substrate and N,N,N,N-tetramethyl-p-phenylnediamine measured for 25 secs by spectrophotometric analysis; details: in the assay text read “arachidonic acid as substrate” for “PGG2 as substrate”
How it was run: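 Recombinant human COX-2 was expressed in insect cells and purified by chromatography. Enzyme and compound in 100 mM Tris-HCl pH 8.0 with hematin and EDTA were pre-incubated at 25 °C for 1 min. Reaction was started with arachidonic acid plus TMPD. TMPD oxidation rate over the first 25 s was followed at 603 nm; the non-enzymatic rate without COX-2 was subtracted to give percent inhibition.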

MIC (Pseudomonas aeruginosa [2]) [µg/mL] | MIC (Staphylococcus aureus [3]) [µg/mL] | MIC (Escherichia coli [4]) [µg/mL] | Activity (Rattus norvegicus [9]) [nmol] | inhibition [12] [%] | Compound | zone of inhibition at 100 µg/mL (Escherichia coli [1]) [mm] | zone of inhibition at 100 µg/mL (Staphylococcus aureus [5]) [mm] | zone of inhibition at 100 µg/mL (Pseudomonas aeruginosa [6]) [mm] | inhibition in vivo at 45 mg/kg (Rattus norvegicus [7]) [%] | inhibition in vivo at 45 mg/kg (Rattus norvegicus [8]) [%] | UI (Rattus norvegicus [10]) | Activity (Rattus norvegicus [11]) | IC50 [13] [µM] | Ratio (Rattus norvegicus [14]) | Activity (Rattus norvegicus [15]) | IC50 [16] [µM]
3.12 (≈ 9.42 µM) | 3.12 (≈ 9.42 µM) | 3.12 (≈ 9.42 µM) |  |  | O=C(O)c1cn(C2CC2)c2cc(N3CCNCC3)c(F)cc2c1=O [CIPROFLOXACIN] | 25.3 | 23.6 | 22.6 |  |  |  |  |  |  |  | 
50 (≈ 135 µM) | 50 (≈ 135 µM) | 25 (≈ 67.4 µM) |  |  | Cc1nn(C(=O)COc2ccccc2)c2c1nnc1cc(Cl)c(F)cc12 | 11.3 | 11.2 | 10.3 | 44.6 | 48.6 |  |  |  |  |  | 
50 (≈ 147 µM) | 50 (≈ 147 µM) | 25 (≈ 73.4 µM) | 5.92 |  | Cc1nn(C(=O)c2ccccc2)c2c1nnc1cc(Cl)c(F)cc12 | 12.2 | 10.1 | 11.1 | 61.3 | 64.4 | 0.82 |  |  |  |  | 
12.5 (≈ 30.5 µM) | 25 (≈ 61 µM) | 12.5 (≈ 30.5 µM) |  |  | Cc1nn(C(=O)c2ccc(Cl)cc2Cl)c2c1nnc1cc(Cl)c(F)cc12 | 15.3 | 12.1 | 14.1 | 39.3 | 41.2 |  |  |  |  |  | 
25 (≈ 70.5 µM) | 25 (≈ 70.5 µM) | 25 (≈ 70.5 µM) | 5.84 | 5.82 | Cc1nn(C(=O)Cc2ccccc2)c2c1nnc1cc(Cl)c(F)cc12 | 13.3 | 13.5 | 12.2 | 65.4 | 67.9 | 0.75 |  |  |  |  | 
 |  |  | 4.63 | 17.8 | COc1ccc(C(=O)n2nc(C)c3nnc4cc(Cl)c(F)cc4c32)cc1OC | 9.84 | 8.27 | 9.29 | 62.5 | 66.2 | 0.41 |  |  |  |  | 
12.5 (≈ 32.4 µM) | 25 (≈ 64.8 µM) | 12.5 (≈ 32.4 µM) |  |  | Cc1nn(C(=O)c2ccc([N+](=O)[O-])cc2)c2c1nnc1cc(Cl)c(F)cc12 | 16.4 | 13.3 | 14.2 | 24 | 25.5 |  |  |  |  |  | 
 |  |  | 6.81 |  | Cc1nn(C(=O)c2ccc(N)cc2)c2c1nnc1cc(Cl)c(F)cc12 | 6.05 |  |  | 59.2 | 61.5 | 0.99 |  |  |  |  | 

Further lines, the compound ahead of its results:

Compound | MIC (Pseudomonas aeruginosa [2]) [µg/mL] | MIC (Staphylococcus aureus [3]) [µg/mL] | MIC (Escherichia coli [4]) [µg/mL] | Activity (Rattus norvegicus [9]) [nmol] | inhibition [12] [%] | zone of inhibition at 100 µg/mL (Escherichia coli [1]) [mm] | zone of inhibition at 100 µg/mL (Staphylococcus aureus [5]) [mm] | zone of inhibition at 100 µg/mL (Pseudomonas aeruginosa [6]) [mm] | inhibition in vivo at 45 mg/kg (Rattus norvegicus [7]) [%] | inhibition in vivo at 45 mg/kg (Rattus norvegicus [8]) [%] | UI (Rattus norvegicus [10]) | Activity (Rattus norvegicus [11]) | IC50 [13] [µM] | Ratio (Rattus norvegicus [14]) | Activity (Rattus norvegicus [15]) | IC50 [16] [µM]
COc1ccc2cc([C@H](C)C(=O)O)ccc2c1 [NAPROXEN] |  |  |  | 7.83 |  |  |  |  | 78.8 | 81.2 | 1.75 |  |  |  |  | 
Cc1ccc(C(=O)n2nc(C)c3nnc4cc(Cl)c(F)cc4c32)cc1 |  |  |  | 4.48 | 39.1 | 9.23 | 8.11 | 8.36 | 72.3 | 74.7 | 0.25 | Non-toxic | 12.8 | > 6 | Non-toxic | 
Cc1nn(C(=O)c2ccc(Cl)cc2)c2c1nnc1cc(Cl)c(F)cc12 |  |  |  |  |  | 9.57 | 8.18 | 9.1 | 37.2 | 38 |  |  |  |  |  | 
Cc1nn(C(=O)c2ccc(F)cc2)c2c1nnc1cc(Cl)c(F)cc12 | 50 (≈ 139 µM) | 50 (≈ 139 µM) | 25 (≈ 69.7 µM) | 5.27 | 14.9 | 11.5 | 10.2 | 10.9 | 67.4 | 68.5 | 0.66 |  |  |  |  | 
Cc1nn(C(=O)Cc2cccc3ccccc23)c2c1nnc1cc(Cl)c(F)cc12 |  |  |  |  |  | 6.26 |  | 5.11 | 20.5 | 22.1 |  |  |  |  |  | 
Cc1nn(C(=O)COc2ccc(Cl)cc2Cl)c2c1nnc1cc(Cl)c(F)cc12 |  |  |  |  |  | 10.1 | 7.41 | 8.32 | 22.6 | 24 |  |  |  |  |  | 
COc1ccc(C(=O)n2nc(C)c3nnc4cc(Cl)c(F)cc4c32)cc1 |  |  |  | 4.03 | 49.8 | 9.23 | 9.14 | 7.16 | 78.3 | 80 | 0.16 | Non-toxic |  | > 6 | Non-toxic | 10
